Values after ≈ are worked out from the molar mass of the structure shown.
Tests used:
[1] = system: Staphylococcus epidermidis; assay: In vitro antibacterial activity against Staphylococcus epidermis ATCC 1228; assay type: functional
How it was run: (§1)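 MIC by agar dilution on Mueller–Hinton agar, inoculum 10⁴ CFU/spot. Reported in μg/mL.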

[2] = system: Enterococcus faecalis; assay: In vitro antibacterial activity against Enterococcus faecalis C6301 (E. f. 1); assay type: functional; how it was run: as §1
[3] = system: Staphylococcus aureus; assay: In vitro antibacterial activity against methicillin-resistant Staphylococcus aureus (MRSA); assay type: functional
[4] = system: Staphylococcus aureus; assay: In vitro antibacterial activity against ciprofloxacin-resistant Staphylococcus aureus (CRSA); assay type: functional
[5] = system: Enterococcus faecalis; assay: In vitro antibacterial activity against Enterococcus faecalis C6291 (E. f. 1); assay type: functional; how it was run: as §1
[6] = system: Streptococcus pyogenes; assay: In vitro antibacterial activity against Streptococcus pyogenes C6003
[7] = system: Staphylococcus aureus; assay: In vitro antibacterial activity against Staphylococcus aureus; assay type: functional
[8] = system: Staphylococcus aureus; assay: In vitro antibacterial against methicillin-susceptible Staphylococcus aureus (MSSA); assay type: functional
[9] = system: Staphylococcus epidermidis; assay: In vitro antibacterial activity against Staphylococcus epidermis C2235; assay type: functional; how it was run: as §1
[10] = system: Enterococcus faecium; assay: In vitro antibacterial activity against vancomycin-resistant Enterococcus faecium C6487
[11] = system: Streptococcus pyogenes; assay: In vitro antibacterial activity against Streptococcus pyogenes ATTCC8668
[12] = Cmax in male rat; assay type: ADME, organism-based; conditions: in vivo
How it was run: (§2)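 Single oral dose of 15 mg/Kg to rats, with compound dissolved in 50% PEG solution.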

[13] = In vivo activity against Staphylococcus aureus when administered orally for 1 hr in rat at a dose of 15 mg/kg; assay type: ADME, organism-based; design: dose 15 mg/kg, route oral; conditions: po
[14] = Area under curve was determined in male rat; assay type: ADME, organism-based; conditions: in vivo; how it was run: as §2
[15] = Tmax in male rat; assay type: ADME, organism-based; conditions: in vivo; how it was run: as §2

Row | Compound | MIC [1] | MIC [2] | MIC [3] | MIC [4] | MIC [5] | MIC [6] | MIC [7] | MIC [8] | MIC [9] | MIC [10] | MIC [11] | Cmax [12] | half-life [13] | AUC [14] | Tmax [15]
1 | CC(=O)NC[C@H]1CN(c2ccc(N3CCC(=Cc4cc(-c5csnc5C)no4)CC3)c(F)c2)C(=O)O1 | 2 mg/L (≈ 3.91 µM) | 8 mg/L (≈ 15.6 µM) | 8 mg/L (≈ 15.6 µM) | 8 mg/L (≈ 15.6 µM) | 8 mg/L (≈ 15.6 µM) | 8 mg/L (≈ 15.6 µM) | 16 mg/L (≈ 31.3 µM) | 16 mg/L (≈ 31.3 µM) | 4 mg/L (≈ 7.82 µM) | 4 mg/L (≈ 7.82 µM) | 2 mg/L (≈ 3.91 µM) |  |  |  | 
2 | CCOC(=O)C(C)=C1CCN(c2ccc(N3C[C@H](CNC(C)=O)OC3=O)cc2F)CC1 | 4 mg/L (≈ 9.23 µM) | 8 mg/L (≈ 18.5 µM) | 8 mg/L (≈ 18.5 µM) | 8 mg/L (≈ 18.5 µM) | 8 mg/L (≈ 18.5 µM) | 16 mg/L (≈ 36.9 µM) | 16 mg/L (≈ 36.9 µM) | 16 mg/L (≈ 36.9 µM) | 8 mg/L (≈ 18.5 µM) | 8 mg/L (≈ 18.5 µM) | 4 mg/L (≈ 9.23 µM) |  |  |  | 
3 | CC(=O)NC[C@H]1CN(c2ccc(N3CCC(=Cc4cc(-c5cccs5)no4)CC3)c(F)c2)C(=O)O1 | 4 mg/L (≈ 8.06 µM) | 16 mg/L (≈ 32.2 µM) | 16 mg/L (≈ 32.2 µM) | 16 mg/L (≈ 32.2 µM) | 16 mg/L (≈ 32.2 µM) | 16 mg/L (≈ 32.2 µM) | 32 mg/L (≈ 64.4 µM) | 16 mg/L (≈ 32.2 µM) | 8 mg/L (≈ 16.1 µM) | 16 mg/L (≈ 32.2 µM) | 2 mg/L (≈ 4.03 µM) |  |  |  | 
4 | C/C(S)=N/C[C@H]1CN(c2ccc(N3CCC(=CC#N)CC3)c(F)c2)C(=O)O1 | 0.5 mg/L (≈ 1.29 µM) | 1 mg/L (≈ 2.57 µM) | 2 mg/L (≈ 5.15 µM) | 2 mg/L (≈ 5.15 µM) | 1 mg/L (≈ 2.57 µM) | 0.25 mg/L (≈ 0.644 µM) | 2 mg/L (≈ 5.15 µM) | 2 mg/L (≈ 5.15 µM) | 0.5 mg/L (≈ 1.29 µM) | 0.5 mg/L (≈ 1.29 µM) | 0.5 mg/L (≈ 1.29 µM) |  |  |  | 
5 | CCOC(=O)C(Cl)=C1CCN(c2ccc(N3C[C@H](CNC(C)=O)OC3=O)cc2F)CC1 | 2 mg/L (≈ 4.41 µM) | 2 mg/L (≈ 4.41 µM) | 16 mg/L (≈ 35.3 µM) | 16 mg/L (≈ 35.3 µM) | 4 mg/L (≈ 8.81 µM) | 8 mg/L (≈ 17.6 µM) | 32 mg/L (≈ 70.5 µM) | 8 mg/L (≈ 17.6 µM) | 4 mg/L (≈ 8.81 µM) | 4 mg/L (≈ 8.81 µM) | 2 mg/L (≈ 4.41 µM) |  |  |  | 
6 | CCOC(=O)C=C1CCN(c2ccc(N3C[C@H](CNC(C)=O)OC3=O)cc2F)CC1 | 4 mg/L (≈ 9.54 µM) | 8 mg/L (≈ 19.1 µM) | 8 mg/L (≈ 19.1 µM) | 8 mg/L (≈ 19.1 µM) | 8 mg/L (≈ 19.1 µM) | 8 mg/L (≈ 19.1 µM) | 16 mg/L (≈ 38.1 µM) | 16 mg/L (≈ 38.1 µM) | 8 mg/L (≈ 19.1 µM) | 8 mg/L (≈ 19.1 µM) | 2 mg/L (≈ 4.77 µM) |  |  |  | 
7 | CC(=O)NC[C@H]1CN(c2ccc(N3CCC(=C(C)C#N)CC3)c(F)c2)C(=O)O1 | 0.5 mg/L (≈ 1.29 µM) | 2 mg/L (≈ 5.18 µM) | 2 mg/L (≈ 5.18 µM) | 2 mg/L (≈ 5.18 µM) | 2 mg/L (≈ 5.18 µM) | 2 mg/L (≈ 5.18 µM) | 2 mg/L (≈ 5.18 µM) | 2 mg/L (≈ 5.18 µM) | 2 mg/L (≈ 5.18 µM) | 1 mg/L (≈ 2.59 µM) | 0.5 mg/L (≈ 1.29 µM) |  |  |  | 
8 | CC(=O)NC[C@H]1CN(c2ccc(N3CCC(=CC(C)OC(C)=O)CC3)c(F)c2)C(=O)O1 (stereo partly specified) | 2 mg/L (≈ 4.61 µM) | 8 mg/L (≈ 18.5 µM) | 8 mg/L (≈ 18.5 µM) | 16 mg/L (≈ 36.9 µM) | 8 mg/L (≈ 18.5 µM) | 8 mg/L (≈ 18.5 µM) | 16 mg/L (≈ 36.9 µM) | 16 mg/L (≈ 36.9 µM) | 8 mg/L (≈ 18.5 µM) | 4 mg/L (≈ 9.23 µM) | 0.25 mg/L (≈ 0.577 µM) |  |  |  | 
9 | CC(=O)NC[C@H]1CN(c2ccc(N3CC/C(=C(\C)C#N)C3)c(F)c2)C(=O)O1 | 1 mg/L (≈ 2.69 µM) | 4 mg/L (≈ 10.7 µM) |  | 1 mg/L (≈ 2.69 µM) |  |  | 1 mg/L (≈ 2.69 µM) |  | 1 mg/L (≈ 2.69 µM) | 2 mg/L (≈ 5.37 µM) |  |  |  |  | 
10 | CC(=O)NC[C@H]1CN(c2ccc(N3CCC(=CC(=O)[O-])CC3)c(F)c2)C(=O)O1.[Na+] | 1 mg/L | 4 mg/L | 4 mg/L | 8 mg/L | 8 mg/L | 8 mg/L | 8 mg/L | 8 mg/L | 1 mg/L | 8 mg/L | 2 mg/L |  |  |  | 
11 | CC(=O)NC[C@H]1CN(c2ccc(N3CC/C(=C/C#N)C3)c(F)c2)C(=O)O1 | 0.5 mg/L (≈ 1.4 µM) | 1 mg/L (≈ 2.79 µM) |  | 0.5 mg/L (≈ 1.4 µM) |  |  | 0.5 mg/L (≈ 1.4 µM) |  |  | 1 mg/L (≈ 2.79 µM) |  |  |  |  | 
12 | CC(=O)NC[C@H]1CN(c2ccc(N3CCOCC3)c(F)c2)C(=O)O1 [LINEZOLID] | 0.5 mg/L (≈ 1.48 µM) |  |  |  |  |  |  |  | 2 mg/L (≈ 5.93 µM) |  | 0.5 mg/L (≈ 1.48 µM) | 1.39 µg/mL | 3.09 h | 4.24 µg·h/mL | 0.333 h
13 | CN[C@H](CC(C)C)C(=O)N[C@H]1C(=O)N[C@@H](CC(N)=O)C(=O)N[C@H]2C(=O)N[C@H]3C(=O)N[C@H](C(=O)N[C@H](C(=O)O)c4cc(O)cc(O)c4-c4cc3ccc4O)[C@H](O)c3ccc(c(Cl)c3)Oc3cc2cc(c3O[C@@H]2O[C@H](CO)[C@@H](O)[C@H](O)[C@H]2O[C@H]2C[C@](C)(N)[C@H](O)[C@H](C)O2)Oc2ccc(cc2Cl)[C@H]1O [VANCOMYCIN] |  | 1 mg/L (≈ 0.69 µM) |  |  | 2 mg/L (≈ 1.38 µM) |  |  |  |  | > 32 mg/L | 0.12 mg/L (≈ 0.0828 µM) |  |  |  | 
